For assay [1], the system named is Mus musculus. Description: Mean body weight expressed as grams/mouse at 0hrs, when given at 100 mg/kg. In kind it is functional. In a few lines: (§1)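 Male C57BL/Ks-db/db mice, 8-9 weeks old, housed 4/cage at 22 °C with chow and water ad libitum. Mice with tail-vein plasma glucose of 350-600 mg/dL were grouped at eight per group with matched mean glucose. Oral gavage once daily for 1 or 2 days at 30 or 100 mg/kg, with vehicle control. Body weight and cage food consumption measured after 24-27 h.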

Assay [2] relates to Mus musculus. Kind of assay: In vivo plasma glucose lowering in db/db mice, given at 100 mg/kg in mouse, after 3 hr.
In assay [3] the test system is Mus musculus. Description: In vivo plasma glucose lowering in db/db mice, given at 100 mg/kg in mouse, after 24 hr.
Assay [4] deals with Mus musculus. Description: Mean body weight expressed as grams/mouse at 24hrs, when given at 100 mg/kg. It is filed as functional. In a few lines: as §1
For assay [5], the species on record is Mus musculus. Description: Food intake in db/db Mice expressed as gram/mouse/day and the observation made is after 48 hr. In kind it is functional. In a few lines:
as §1

The subject of assay [6] is Mus musculus. Kind of assay: Compound was evaluated for the in vivo effects on plasma glucose concentrations in db/db mice administered at a dose of 20 mg/kg mean body weight expressed as grams/mouse at 24 hr. In kind it is functional.
Assay [7] relates to Mus musculus. Description: Food intake in C57BL/ks Mice expressed as gram/mouse/day and the observation made at 24-48 Hrs, when administered at a dose of 30 mg/kg. In kind it is functional. Summed up: (§2)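 Lean C57BL/ks mice dosed at 30 mg/kg/day, with vehicle control, n = 8. Plasma glucose measured predose and on day 3. Body weight recorded at 0, 24 and 48 h; food intake per mouse per day over 0-24 and 24-48 h. Vehicle comparison by Student's t-test.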

For assay [8], the system named is Mus musculus. Description: Effect when given at 30 mg/kg in (C57BL/ks) mouse,Predose. It is filed as functional. Summed up: as §2
For assay [9], the system named is Mus musculus. Kind of assay: Food intake in db/db Mice expressed as gram/mouse/day and the observation made at 24 - 48 Hrs, in db/db mice administered at a dose of 20 mg/kg. In kind it is functional.
Assay [10] relates to Rattus norvegicus. Description: […] effect of drug administration on Body weight in Fructose fed STZ-treated rats, after 24 hr (Treatment group - Fructose/STZ + cryptoline HCl, 30 mg/kg). In kind it is functional. The conditions noted are these: in the assay text read “on day 3” for “after 24 hr”. In a few lines: (§3)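 Male Sprague-Dawley rats, 8 weeks old, given STZ 55 mg/kg iv and a 60% fructose diet for 1 week. Rats with serum glucose of 250-350 mg/dL were sorted into matched groups (n = 14). Oral gavage once daily for 3 days with vehicle or 30 mg/kg in 2% DMSO, 10 mL/kg. Noninjected chow-fed vehicle controls (n = 19). Body weight and cage food consumption recorded daily.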

The subject of assay [11] is Mus musculus. Kind of assay: Effect when given at 30 mg/kg in (C57BL/ks) mouse, after day 3. In kind it is functional. In a few lines: as §2
Assay [12] relates to Mus musculus. Kind of assay: Compound was evaluated for the in vivo effects on plasma glucose concentrations in db/db mice administered at a dose of 30 mg/kg mean body weight expressed as grams/mouse at 24 hr. It is filed as functional. In a few lines:
as §1

Assay [13] deals with Mus musculus. Kind of assay: Compound was evaluated for the in vivo effects on plasma glucose concentrations in db/db mice administered at a dose of 30 mg/kg mean body weight expressed as grams/mouse at 0 hr. In kind it is functional. Summed up: as §1
For assay [14], the system named is Rattus norvegicus. Kind of assay: […] effect of drug administration on food consumption in Fructose fed STZ-treated rats (Treatment group - Fructose/STZ + cryptoline HCl, 30 mg/kg). It is filed as functional. In a few lines:
as §3

Assay [15] deals with Mus musculus. Kind of assay: Food intake in db/db Mice expressed as gram/mouse/day and the observation made at 24 - 48 Hrs, in db/db mice administered at a dose of 30 mg/kg. In kind it is functional. In a few lines:
as §1

In assay [16] the test system is Mus musculus. Description: Mean body weight expressed as grams/mouse (C57BL/ks) at 0hrs, when given at 30 mg/kg. It is filed as functional. Summed up:
as §2

Assay [17] relates to Rattus norvegicus. Kind of assay: […] effect of drug administration on Body weight in Fructose fed STZ-treated rats, pre dose ((Treatment group - Fructose/STZ + cryptoline HCl, 30 mg/kg). It is filed as functional. Summed up:
as §3

Assay [18] concerns Mus musculus. Description: Mean body weight expressed as grams/mouse (C57BL/ks) at 48hrs, when given at 30 mg/kg. It is filed as functional. In a few lines:
as §2

For assay [19], the system named is Mus musculus. Kind of assay: Food intake in db/db Mice expressed as gram/mouse/day and the observation made at 0 - 24 Hrs, in db/db mice administered at a dose of 20 mg/kg. In kind it is functional.
The test system of assay [20] is Mus musculus. Kind of assay: Food intake in db/db Mice expressed as gram/mouse/day and the observation made at 0 - 24 Hrs, in db/db mice administered at a dose of 30 mg/kg. It is filed as functional. In a few lines: as §1
Assay [21] deals with Mus musculus. Kind of assay: Effect when given at 30 mg/kg in (db/db)mice,3 days postdose. In kind it is functional. In a few lines: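 db/db mice, eight per group with matched initial glucose, dosed orally by gavage once daily with vehicle or 30 mg/kg. Tail-vein blood taken predose and 3 h postdosing. Plasma glucose measured colorimetrically by glucose oxidase assay. Groups compared with vehicle by ANOVA and Fisher's post-hoc test.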

For assay [22], the species on record is Mus musculus. Description: Food intake in db/db Mice expressed as gram/mouse/day and the observed after 48 hr. It is filed as functional. Summed up:
as §1

Assay [23] relates to Mus musculus. Kind of assay: Mean body weight expressed as grams/mouse (C57BL/ks) at 24hrs, when given at 30 mg/kg. In kind it is functional. Summed up: as §2
The subject of assay [24] is Mus musculus. Description: Food intake in C57BL/ks Mice expressed as gram/mouse/day and the observation made at 0 -24 Hrs, when administered at a dose of 30 mg/kg. In kind it is functional. In a few lines: as §2
The test system of assay [25] is Mus musculus. Description: Compound was evaluated for the in vivo effects on plasma glucose concentrations in db/db mice administered at a dose of 20 mg/kg mean body weight expressed as grams/mouse at 0 hr. In kind it is functional.

Several values for one entry are separate records, joined by “and”; a condition that tells them apart may be missing. Identical values can stand only once.

Take `C[n+]1c2ccccc2cc2[nH]c3ccccc3c21.[I-]` [CRYPTOLEPTINE IODIDE]: the Mean body weight in assay [1] amounted to 42.7 g mouse-1; in [4], 41.9 g mouse-1. For the same compound, the figures for the Change of predose in assay [2] and in assay [3] were -11.5% and -22.5%, respectively. In assay [5], the Food intake stood at 1 g mouse-1 day-1.

Turning to `Cn1c2ccccc2c2nc3ccccc3cc21`, the Mean body weight in assay [1] was 41.4 g mouse-1; in assay [4], 42 g mouse-1. Besides, the figures for the Change of predose in [2] and in assay [3] were 15.3% and 14.1%, respectively. Also, the Food intake in assay [5] is 4.4 g mouse-1 day-1.

For `C[n+]1c2ccccc2cc2[n-]c3ccccc3c21` [CRYPTOLEPINE], the Mean body weight in assay [1] was 39.4 g mouse-1; in [4], 38.7 g mouse-1. Further, the Change of predose in assay [2] is -19.7%; in assay [3] it was -30%. The compound further came in with a Food intake in [5] of 1 g mouse-1 day-1.

For `C[n+]1c2ccccc2cc2[n-]c3ccccc3c21.Cl` [CRYPTOLEPINE HYDROCHLORIDE], the Mean body weight was 37.9 g mouse-1 in assay [6]; 41 g mouse-1 in assay [1]; 36.9 g mouse-1 in assay [12]; 37 g mouse-1 and 35.5 g mouse-1 in assay [13]; 23.7 g mouse-1 in assay [16]; 22.7 g mouse-1 in assay [18]. Besides, the Mean body weight in [4] was 39.8 g mouse-1; in [23], 23.3 g mouse-1; in assay [25], 38 g mouse-1 and 37.4 g mouse-1. Besides, the Food intake in assay [7] was 2.3 g mouse-1 day-1; in assay [9], 3.8 g mouse-1 day-1; in assay [14] it was 18 g/day; in assay [15] it was 2.4 g mouse-1 day-1; in assay [19] it was 3.3 g mouse-1 day-1; in assay [20], 2.4 g mouse-1 day-1. Further, the values for the Food intake in assay [22] and in assay [24] were 0.9 g mouse-1 day-1 and 2.7 g mouse-1 day-1, respectively. Also, the Change of predose in assay [8] was 184 mg/dL; in assay [11], 171 mg/dL; in assay [2] it was -16.4%; in assay [3], -43.1%; in [21] it was 358 mg/dL. In addition, the Body weight in assay [10] is 223 g; in assay [17], 201 g.

The values above are taken from ChEMBL document CHEMBL1131567, “Ethnobotanical-directed discovery of the antihyperglycemic properties of cryptolepine: its isolation from Cryptolepis sanguinolenta, synthesis, and in vitro and in vivo activities” (1998).
